What was measured:
[1] = target: Cyclin-dependent kinase 4/cyclin D (Homo sapiens, UniProt P11802); experiment: (§1) Inhibition of [32P]ATP binding to Cyclin dependant kinase 4-cyclin D; format: protein-complex assay
In short: (§2)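 Human recombinant Cdk–cyclin holoenzymes expressed in insect cells via baculovirus. Each reaction held 20 ng enzyme, 1 µg GST-retinoblastoma substrate and inhibitor dilutions in 20 mM Tris pH 7.4, 50 mM NaCl, 1 mM DTT, 10 mM MgCl2. Started with [32P]ATP (0.25 µCi), at 25 µM for Cdk4 or 12 µM for Cdk2/E, Cdk2/A and Cdc2/B. Ran 15 min at 25 °C. Stopped with TCA and precipitated ≥1 h at 4 °C.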

[2] = target: Cyclin-dependent kinase 2/cyclin A (Homo sapiens, UniProt P24941); experiment: (§3) Inhibition of [32P]ATP binding to Cyclin dependent kinase 2-cyclin A; format: protein-complex assay
In short: (§4)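 Human recombinant Cdk–cyclin holoenzymes expressed in insect cells via baculovirus. Each reaction held 20 ng enzyme, 1 µg GST-retinoblastoma substrate and inhibitor dilutions in 20 mM Tris pH 7.4, 50 mM NaCl, 1 mM DTT, 10 mM MgCl2. Stopped with TCA and precipitated ≥1 h at 4 °C.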

[3] = target: Cyclin-dependent kinase 1/cyclin B (Homo sapiens, UniProt P06493); experiment: Inhibition of [32P]ATP binding to Cyclin dependent kinase 1-cyclin B; format: protein-complex assay; in short: as §2
[4] = target: Cyclin-dependent kinase 2/cyclin E (Homo sapiens, UniProt P24941); experiment: Inhibition of [32P]ATP binding to Cyclin dependent kinase 2-cyclin E; format: protein-complex assay; in short: as §4
[5] = target: Cyclin-dependent kinase 2/cyclin A (Homo sapiens, UniProt P24941+P20248+P78396); experiment: as §3; format: protein-complex assay; in short: as §4
[6] = target: Cyclin-dependent kinase 4/cyclin D (Homo sapiens, UniProt P11802+P24385+P30281+P30279); experiment: as §1; format: protein-complex assay; in short: as §2
Cyclin-dependent kinase 4/cyclin D (Homo sapiens, UniProt P11802+P24385+P30281+P30279), sequence (P11802 whole entry): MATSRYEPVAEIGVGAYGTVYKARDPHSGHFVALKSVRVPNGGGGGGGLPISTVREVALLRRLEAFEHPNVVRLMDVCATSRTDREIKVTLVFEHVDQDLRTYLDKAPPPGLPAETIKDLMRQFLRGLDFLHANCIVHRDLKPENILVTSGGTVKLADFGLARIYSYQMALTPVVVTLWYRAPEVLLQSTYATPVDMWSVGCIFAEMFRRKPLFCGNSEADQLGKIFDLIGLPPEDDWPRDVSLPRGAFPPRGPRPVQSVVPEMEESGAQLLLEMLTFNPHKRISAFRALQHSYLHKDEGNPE
Cyclin-dependent kinase 4/cyclin D (Homo sapiens, UniProt P11802+P24385+P30281+P30279), sequence (P24385 whole entry): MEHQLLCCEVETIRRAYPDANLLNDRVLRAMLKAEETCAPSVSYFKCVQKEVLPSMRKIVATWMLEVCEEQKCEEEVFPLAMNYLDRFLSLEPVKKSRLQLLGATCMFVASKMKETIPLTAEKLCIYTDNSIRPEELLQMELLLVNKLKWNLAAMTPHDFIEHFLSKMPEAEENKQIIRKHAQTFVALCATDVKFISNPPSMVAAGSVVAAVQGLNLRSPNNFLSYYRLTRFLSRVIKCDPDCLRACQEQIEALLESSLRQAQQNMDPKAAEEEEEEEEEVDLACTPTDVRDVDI
Cyclin-dependent kinase 4/cyclin D (Homo sapiens, UniProt P11802+P24385+P30281+P30279), sequence (P30281 whole entry): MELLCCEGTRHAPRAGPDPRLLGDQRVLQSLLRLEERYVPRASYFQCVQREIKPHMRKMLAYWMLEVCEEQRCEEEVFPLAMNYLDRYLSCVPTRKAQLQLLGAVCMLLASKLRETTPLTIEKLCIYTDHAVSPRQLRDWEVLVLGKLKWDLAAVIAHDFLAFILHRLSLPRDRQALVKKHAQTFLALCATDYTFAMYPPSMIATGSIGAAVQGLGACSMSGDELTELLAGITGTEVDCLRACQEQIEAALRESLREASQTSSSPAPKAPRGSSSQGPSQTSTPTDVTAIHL
Cyclin-dependent kinase 4/cyclin D (Homo sapiens, UniProt P11802+P24385+P30281+P30279), sequence (P30279 whole entry): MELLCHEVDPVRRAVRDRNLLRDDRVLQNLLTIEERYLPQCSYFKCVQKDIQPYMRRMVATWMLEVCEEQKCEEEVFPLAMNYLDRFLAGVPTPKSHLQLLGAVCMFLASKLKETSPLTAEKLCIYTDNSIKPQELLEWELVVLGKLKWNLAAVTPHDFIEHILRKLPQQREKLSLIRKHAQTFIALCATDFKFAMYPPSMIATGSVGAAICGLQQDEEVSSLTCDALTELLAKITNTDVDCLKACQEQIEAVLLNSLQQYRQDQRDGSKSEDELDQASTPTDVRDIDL

[7] = Inhibition of Mitogen activated protein kinase kinase 1
[8] = target: c-Jun N-terminal kinase, JNK (Homo sapiens, UniProt P45983+P53779+P45984); experiment: Inhibition of c-Jun N-terminal kinase; format: protein assay
[9] = target: Mitogen-activated protein kinase 1 (Homo sapiens, UniProt P28482); experiment: Inhibition of Mitogen activated protein kinase (MAPK2/erk2)
Mitogen-activated protein kinase 1, sequence (P28482 whole entry): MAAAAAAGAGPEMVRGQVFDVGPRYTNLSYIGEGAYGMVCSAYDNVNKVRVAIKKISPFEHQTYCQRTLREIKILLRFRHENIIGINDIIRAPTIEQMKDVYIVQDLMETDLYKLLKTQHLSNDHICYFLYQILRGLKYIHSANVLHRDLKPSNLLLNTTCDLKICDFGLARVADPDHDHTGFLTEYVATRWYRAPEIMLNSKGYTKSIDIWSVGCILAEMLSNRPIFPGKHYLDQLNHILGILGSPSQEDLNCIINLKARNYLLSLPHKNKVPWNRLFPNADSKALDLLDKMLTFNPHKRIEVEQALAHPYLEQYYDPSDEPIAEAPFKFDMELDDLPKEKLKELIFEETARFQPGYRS

[10] = Inhibition of Phosphorylase kinase
[11] = target: Serine/threonine-protein kinase AKT (Homo sapiens, UniProt P31751+Q9Y243+P31749); experiment: Inhibition of Protein kinase B; format: protein assay
[12] = target: Mitogen-activated protein kinase 11 (Homo sapiens, UniProt Q15759); experiment: Inhibition of Stress activated protein kinase 2b
Mitogen-activated protein kinase 11, sequence (Q15759 whole entry): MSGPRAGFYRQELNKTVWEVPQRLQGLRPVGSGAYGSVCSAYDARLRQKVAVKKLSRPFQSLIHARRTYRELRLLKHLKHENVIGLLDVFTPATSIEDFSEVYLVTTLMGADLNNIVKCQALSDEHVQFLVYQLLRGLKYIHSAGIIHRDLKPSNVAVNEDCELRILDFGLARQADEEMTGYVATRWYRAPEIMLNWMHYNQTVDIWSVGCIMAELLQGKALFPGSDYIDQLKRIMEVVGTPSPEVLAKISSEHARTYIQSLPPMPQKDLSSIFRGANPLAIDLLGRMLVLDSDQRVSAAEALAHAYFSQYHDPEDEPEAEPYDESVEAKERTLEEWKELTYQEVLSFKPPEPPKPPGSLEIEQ

[13] = target: Fibroblast growth factor receptor (Homo sapiens, UniProt P22607+P11362+P22455+P21802); experiment: Inhibition of Fibroblast growth factor receptor; format: protein assay
[14] = target: Ribosomal protein S6 kinase (P70S6K) (Homo sapiens, UniProt P23443+Q9UBS0); experiment: Inhibition of Ribosomal protein S6 kinase (p70S6K1); format: protein-complex assay
Ribosomal protein S6 kinase (P70S6K), sequence (Q9UBS0 whole entry): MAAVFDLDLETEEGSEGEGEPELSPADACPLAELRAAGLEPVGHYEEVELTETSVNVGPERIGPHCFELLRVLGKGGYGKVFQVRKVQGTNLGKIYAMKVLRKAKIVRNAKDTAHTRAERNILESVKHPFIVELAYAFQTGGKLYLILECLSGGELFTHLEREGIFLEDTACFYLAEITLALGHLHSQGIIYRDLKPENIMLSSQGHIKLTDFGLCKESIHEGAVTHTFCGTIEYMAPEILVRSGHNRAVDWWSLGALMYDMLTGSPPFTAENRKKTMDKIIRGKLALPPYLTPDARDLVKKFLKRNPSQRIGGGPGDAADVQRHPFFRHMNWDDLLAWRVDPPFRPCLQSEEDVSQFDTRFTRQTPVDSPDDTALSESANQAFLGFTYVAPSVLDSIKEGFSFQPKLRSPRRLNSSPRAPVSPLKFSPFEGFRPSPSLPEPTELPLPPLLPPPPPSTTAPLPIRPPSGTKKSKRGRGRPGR
Ribosomal protein S6 kinase (P70S6K), sequence (P23443 whole entry): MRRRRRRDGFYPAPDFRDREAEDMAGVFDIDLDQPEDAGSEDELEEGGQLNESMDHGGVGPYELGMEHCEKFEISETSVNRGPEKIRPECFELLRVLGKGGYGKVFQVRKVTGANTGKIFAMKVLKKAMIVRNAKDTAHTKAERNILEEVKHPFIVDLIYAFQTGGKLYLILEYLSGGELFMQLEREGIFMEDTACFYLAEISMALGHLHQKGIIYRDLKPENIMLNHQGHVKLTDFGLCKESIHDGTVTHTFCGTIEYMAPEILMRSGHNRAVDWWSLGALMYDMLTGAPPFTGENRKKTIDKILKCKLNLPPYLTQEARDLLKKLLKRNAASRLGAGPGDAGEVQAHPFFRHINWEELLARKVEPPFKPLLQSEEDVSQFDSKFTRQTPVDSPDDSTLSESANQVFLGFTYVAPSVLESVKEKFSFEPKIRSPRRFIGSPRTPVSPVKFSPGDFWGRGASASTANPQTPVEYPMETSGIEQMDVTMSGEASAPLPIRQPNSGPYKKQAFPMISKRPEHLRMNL

[15] = target: T1, MAP kinase-activated protein kinase 5 (Homo sapiens, UniProt Q8IW41); experiment: Inhibition of p38-regulated/activated kinase (PRAK)
T1 sequence (Q8IW41 whole entry): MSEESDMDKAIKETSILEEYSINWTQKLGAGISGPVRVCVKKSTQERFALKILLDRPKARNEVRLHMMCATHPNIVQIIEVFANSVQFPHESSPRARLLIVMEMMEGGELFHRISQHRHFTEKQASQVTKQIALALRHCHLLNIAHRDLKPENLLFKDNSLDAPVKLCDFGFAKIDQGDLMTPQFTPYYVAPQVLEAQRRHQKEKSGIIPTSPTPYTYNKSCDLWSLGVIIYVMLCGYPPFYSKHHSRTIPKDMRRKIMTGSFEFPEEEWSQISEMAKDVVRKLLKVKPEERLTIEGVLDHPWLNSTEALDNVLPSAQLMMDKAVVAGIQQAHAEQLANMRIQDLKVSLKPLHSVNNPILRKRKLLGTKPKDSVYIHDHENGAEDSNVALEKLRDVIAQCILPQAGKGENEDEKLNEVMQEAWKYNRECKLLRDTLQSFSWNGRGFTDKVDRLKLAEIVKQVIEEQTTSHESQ

MDA-MB-435 = experiment: In vitro inhibitory concentration is measured by the incorporation of [14C]thymidine in human breast carcinoma MDA-MB-435 cell line; format: functional, cell-based
[16] = Inhibition of 3-phosphoinisitide-dependent protein kinase-1
[17] = Inhibition of Tyrosine-protein kinase CSK
[18] = Inhibition of Protein Kinase A; parameters: species or system Homo sapiens
[19] = target: MAP kinase-activated protein kinase 2 (Homo sapiens, UniProt P49137); experiment: Inhibition of MAP kinase-activated protein kinase 2
MAP kinase-activated protein kinase 2, sequence (P49137 whole entry): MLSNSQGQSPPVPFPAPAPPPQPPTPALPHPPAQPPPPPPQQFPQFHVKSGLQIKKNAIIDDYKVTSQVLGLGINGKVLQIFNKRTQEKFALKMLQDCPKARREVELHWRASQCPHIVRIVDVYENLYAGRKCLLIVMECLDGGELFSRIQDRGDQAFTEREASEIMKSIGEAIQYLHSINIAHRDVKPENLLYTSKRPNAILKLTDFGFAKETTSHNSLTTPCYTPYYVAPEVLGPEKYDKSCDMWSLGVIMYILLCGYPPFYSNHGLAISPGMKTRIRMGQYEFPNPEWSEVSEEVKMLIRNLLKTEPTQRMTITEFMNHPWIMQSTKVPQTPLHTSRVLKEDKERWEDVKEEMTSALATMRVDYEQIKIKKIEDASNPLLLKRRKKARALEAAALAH

Protein kinase C (PKC) = experiment: Inhibition of Protein Kinase C; format: protein assay, Homo sapiens
[20] = target: Mitogen-activated protein kinase 14 (Homo sapiens, UniProt Q16539); experiment: Inhibition of Stress activated protein kinase 2a
Mitogen-activated protein kinase 14, sequence (Q16539 whole entry): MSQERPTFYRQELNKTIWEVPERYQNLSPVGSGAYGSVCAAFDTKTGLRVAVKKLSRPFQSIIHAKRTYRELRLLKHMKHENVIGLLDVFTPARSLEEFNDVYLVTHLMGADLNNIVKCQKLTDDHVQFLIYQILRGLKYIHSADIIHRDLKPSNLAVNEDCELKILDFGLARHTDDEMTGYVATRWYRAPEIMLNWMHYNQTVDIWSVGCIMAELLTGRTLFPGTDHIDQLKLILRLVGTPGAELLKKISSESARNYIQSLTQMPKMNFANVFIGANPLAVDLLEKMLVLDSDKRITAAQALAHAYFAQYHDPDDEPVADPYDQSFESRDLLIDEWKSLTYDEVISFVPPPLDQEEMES

[21] = target: Glycogen synthase kinase-3 beta (Homo sapiens, UniProt P49841); experiment: Inhibition of Glycogen synthase kinase 3 beta
Glycogen synthase kinase-3 beta, sequence (P49841 whole entry): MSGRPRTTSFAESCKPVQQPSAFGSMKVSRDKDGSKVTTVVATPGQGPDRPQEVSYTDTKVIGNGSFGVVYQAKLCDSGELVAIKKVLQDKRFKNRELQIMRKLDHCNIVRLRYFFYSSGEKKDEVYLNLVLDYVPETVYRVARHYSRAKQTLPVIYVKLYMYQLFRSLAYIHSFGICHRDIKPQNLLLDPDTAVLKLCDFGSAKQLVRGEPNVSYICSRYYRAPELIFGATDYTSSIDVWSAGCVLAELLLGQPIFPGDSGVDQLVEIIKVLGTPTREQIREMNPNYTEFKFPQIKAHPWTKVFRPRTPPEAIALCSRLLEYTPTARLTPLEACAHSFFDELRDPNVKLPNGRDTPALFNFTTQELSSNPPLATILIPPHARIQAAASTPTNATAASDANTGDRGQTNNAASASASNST

[22] = target: Ribosomal protein S6 kinase alpha-5 (Homo sapiens, UniProt O75582); experiment: Inhibition of mitogen and stress-activated protein kinase-1(MSK-1 kinase)
Ribosomal protein S6 kinase alpha-5, sequence (O75582 whole entry): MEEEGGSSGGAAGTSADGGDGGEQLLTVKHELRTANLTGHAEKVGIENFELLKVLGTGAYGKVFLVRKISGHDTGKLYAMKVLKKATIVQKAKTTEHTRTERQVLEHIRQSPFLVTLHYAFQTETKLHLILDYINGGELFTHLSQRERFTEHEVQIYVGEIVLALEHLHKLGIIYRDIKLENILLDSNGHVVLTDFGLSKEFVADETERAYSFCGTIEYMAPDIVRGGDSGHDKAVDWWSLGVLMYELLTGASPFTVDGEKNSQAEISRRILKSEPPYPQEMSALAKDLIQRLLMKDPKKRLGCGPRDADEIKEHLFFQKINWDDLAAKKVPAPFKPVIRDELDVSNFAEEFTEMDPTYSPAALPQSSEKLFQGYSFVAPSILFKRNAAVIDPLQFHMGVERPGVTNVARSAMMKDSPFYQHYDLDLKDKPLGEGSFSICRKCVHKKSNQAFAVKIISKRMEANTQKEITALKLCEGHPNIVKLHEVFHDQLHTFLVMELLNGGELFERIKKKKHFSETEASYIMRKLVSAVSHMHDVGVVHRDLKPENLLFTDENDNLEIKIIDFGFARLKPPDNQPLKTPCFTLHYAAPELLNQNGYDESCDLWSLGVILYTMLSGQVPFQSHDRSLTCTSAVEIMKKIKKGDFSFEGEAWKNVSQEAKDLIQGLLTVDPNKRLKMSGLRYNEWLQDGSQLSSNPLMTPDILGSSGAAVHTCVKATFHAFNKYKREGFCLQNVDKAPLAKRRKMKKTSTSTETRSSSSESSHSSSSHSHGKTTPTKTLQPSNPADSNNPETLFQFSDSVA

| Structure (SMILES) | IC50 [1] [nM] | IC50 [2] [nM] | IC50 [3] [nM] | IC50 [4] [nM] | also measured |
| --- | --- | --- | --- | --- | --- |
| Cc1cc(=O)n(C2CCCC2)c2nc(Nc3ccc(N4CCOCC4)cc3)ncc12 | 116 | > 5000 | 1120 | > 5000 | – |
| Cc1c(Br)c(=O)n(C2CCCC2)c2nc(Nc3ccc(N4CCNCC4)cc3)ncc12 | – | – | 2610 | 950 | IC50 [5]: 439 nM |
| Cc1cc(=O)n(C2CCCC2)c2nc(Nc3ccc(N4CCC(CCCO)CC4)cc3)ncc12 | 114 | > 5000 | > 5000 | > 5000 | – |
| Cc1cc(=O)n(C2CCCC2)c2nc(Nc3ccc(N4CCN(C(=O)OC(C)(C)C)CC4)cc3)ncc12 | 425 | > 5000 | – | > 5000 | – |
| Cc1cc(=O)n(CCC(C)C)c2nc(Nc3ccc(N4CCNCC4)cc3)ncc12 | 1080 | > 5000 | > 5000 | > 5000 | – |
| CCOC(=O)c1c(C)c2cnc(Nc3ccc(N4CCNCC4)cc3)nc2n(C2CCCC2)c1=O | – | > 5000 | > 5000 | > 5000 | IC50 [6]: 6 nM |
| Cc1cc(=O)n(C2CCCC2)c2nc(Nc3ccc(N4CCC(N)C4)cc3)ncc12 (stereo not drawn) | 64 | – | > 5000 | – | – |
| CCc1cc(=O)n(C2CCCC2)c2nc(Nc3ccc(N4CCNCC4)cc3)ncc12 | 655 | > 5000 | > 5000 | > 5000 | – |
| Cc1cc(=O)n(C2CCCC2)c2nc(Nc3ccc(N4CCNC(C)(C)C4)cc3)ncc12 | 65 | > 5000 | > 5000 | > 5000 | – |
| Cc1cc(=O)n(C2CCCC2)c2nc(Nc3ccc(N4C[C@@H](C)N[C@@H](C)C4)cc3)ncc12 | 240 | – | > 5000 | > 5000 | – |
| CC(=O)N1CCN(c2ccc(Nc3ncc4c(C)cc(=O)n(C5CCCC5)c4n3)cc2)CC1 | 103 | > 5000 | > 5000 | > 5000 | – |
| O=c1cc(C(F)(F)F)c2cnc(Nc3ccc(N4CCNCC4)cc3)nc2n1C1CCCC1 | 2650 | > 5000 | > 5000 | > 5000 | – |
| O=c1ccc2cnc(Nc3ccc(N4CCC(CCCO)CC4)cc3)nc2n1C1CCCC1 | – | – | > 5000 | 4550 | – |
| O=c1ccc2cnc(Nc3ccc(N4CCNCC4)cc3)nc2n1C1CCCC1 | – | – | – | 80 | – |
| Cc1cc(=O)n(C2CCCC2)c2nc(Nc3ccc(N4CCN(C=O)CC4)cc3)ncc12 | 161 | > 5000 | > 5000 | > 5000 | – |
| CC(=O)c1c(C)c2cnc(Nc3ccc(N4CCNCC4)cc3)nc2n(C2CCCC2)c1=O | – | – | – | – | IC50 [7]: > 10000 nM; IC50 [8]: > 10000 nM; IC50 [9]: > 10000 nM; IC50 [10]: > 10000 nM; IC50 [11]: > 10000 nM; IC50 [12]: > 10000 nM; IC50 [13]: 1860 nM; IC50 [14]: > 10000 nM; IC50 [6]: 2 nM; IC50 [15]: > 10000 nM; IC50 (MDA-MB-435): 32 nM; IC50 [16]: > 10000 nM; IC50 [17]: > 10000 nM; IC50 [18]: > 10000 nM; IC50 [19]: > 10000 nM; IC50 (Protein kinase C (PKC)): > 10000 nM; IC50 [20]: > 10000 nM; IC50 [21]: > 10000 nM; IC50 [22]: > 10000 nM |
| Cc1c(C)c2cnc(Nc3ccc(N4CCNCC4)cc3)nc2n(C2CCCC2)c1=O | 165 | – | > 5000 | > 5000 | – |
| Cc1cc(=O)n(C2CCCC2)c2nc(Nc3ccc(N4CCCCC4)cc3)ncc12 | 180 | > 5000 | – | – | – |
| Cc1cc(=O)n(C(C)C)c2nc(Nc3ccc(N4CCNCC4)cc3)ncc12 | 265 | > 5000 | > 5000 | > 5000 | – |
| Cc1cc(=O)n(C2CCCC2)c2nc(Nc3ccc(N4CCC(O)C4)cc3)ncc12 (stereo not drawn) | 260 | – | > 5000 | – | – |

The remaining compounds from weak to strong by IC50 [1], led by results:

| IC50 [1] [nM] | IC50 [2] [nM] | IC50 [3] [nM] | IC50 [4] [nM] | Structure (SMILES) | also measured |
| --- | --- | --- | --- | --- | --- |
| 52 | > 5000 | > 5000 | > 5000 | Cc1cc(=O)n(C2CCCC2)c2nc(Nc3ccc(N4CCCNCC4)cc3)ncc12 | – |
| 35 | > 5000 | > 5000 | > 5000 | Cc1cc(=O)n(C2CCCC2)c2nc(Nc3ccc(N4CCN(CCO)CC4)cc3)ncc12 | – |
| 32 | > 5000 | > 5000 | > 5000 | Cc1c(C(=O)O)c(=O)n(C2CCCC2)c2nc(Nc3ccc(N4CCNCC4)cc3)ncc12 | – |
| 30 | > 5000 | > 5000 | > 5000 | Cc1c(F)c(=O)n(C2CCCC2)c2nc(Nc3ccc(N4CCNCC4)cc3)ncc12 | – |
| 28 | > 5000 | > 5000 | > 5000 | Cc1cc(=O)n(C2CCCC2)c2nc(Nc3ccc(N4CCNCC4)c(Cl)c3)ncc12 | – |
| 25 | 1540 | 4120 | 1650 | CCc1c(C)c2cnc(Nc3ccc(N4CCNCC4)cc3)nc2n(C2CCCC2)c1=O | – |
| 18 | > 5000 | > 5000 | > 5000 | Cc1cc(=O)n(C2CCCC2)c2nc(Nc3ccc(N4CCN(C)CC4)cc3)ncc12 | – |
| 16 | 1620 | > 5000 | 1500 | Cc1c(Cl)c(=O)n(C2CCCC2)c2nc(Nc3ccc(N4CCNCC4)cc3)ncc12 | – |
| 14 | – | > 5000 | – | Cc1cc(=O)n(C2CCCC2)c2nc(Nc3ccc(N4CCNCC4)cc3)ncc12 | – |
| 10 | 28 | 275 | 85 | O=c1ccc2cnc(Nc3ccc(N4CCOCC4)cc3)nc2n1C1CCCC1 | – |
| 10 | 660 | 570 | 246 | O=c1ccc2cnc(Nc3ccc(N4CCCCC4)cc3)nc2n1C1CCCC1 | – |
| 7 | 14 | – | 39 | CN1CCN(c2ccc(Nc3ncc4ccc(=O)n(C5CCCC5)c4n3)cc2)CC1 | – |
| 5 | 443 | 1870 | 365 | Cc1c(I)c(=O)n(C2CCCC2)c2nc(Nc3ccc(N4CCNCC4)cc3)ncc12 | – |
| 4 | 2820 | > 5000 | > 5000 | COC(=O)c1c(C)c2cnc(Nc3ccc(N4CCNCC4)cc3)nc2n(C2CCCC2)c1=O | – |

Reference: ChEMBL document CHEMBL1143565, “Pyrido[2,3-d]pyrimidin-7-ones as specific inhibitors of cyclin-dependent kinase 4” (J Med Chem, 2005)
